For one data set, the system named is Panc03.27 cells. The data set can be described thus: Seahorse XF glycolysis stress assay, glucose-induced ECAR. The class given is cell-based, human. The method in brief: (§1)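 Seeded 48 h before in growth medium (1.5 × 10⁴ Panc03.27, MDA-MB-231, HPNE; 1.2 × 10⁴ Mia Paca-2; 2.0 × 10⁴ QGP1). MCT1/2 inhibitor 0.5 μM or DMSO added 4 h pre-assay. Medium: DMEM without NaHCO₃, 2 mM glutamine, 5 mM glucose, pH 7.4. Injected in order: 2 mM sodium pyruvate, 10 mM glucose, 2 μM oligomycin, 50 mM 2-DG. Glucose-induced/baseline ECAR ratio, normalized to Hoechst cell counts and 0 mM pyruvate; three experiments.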

For a further data set, the system named is Mia Paca-2 cells. Described as above. In kind it is cell-based, human. In short, it runs like this:
as §1

For the next data set, the system named is QGP1 cells. The data set is described as above. In kind it is cell-based, human. The method in brief:
as §1

The subject of a further data set is MDA-MB-231 cells. Described as above. In kind it is cell-based, human. The method in brief:
as §1

For a further data set, the system named is HPNE cells. Described as above. The class given is cell-based, human. In short, it runs like this:
as §1

For data set [1] the following is noted: mice; injection of 80 mM hyperpolarized solution; cited from earlier work.
For data set [2] the following is noted: humans; 230 mM at 5 ml/s injection rate; cited from earlier work.
Another data set concerns the target bovine heart LDH (Bos taurus, UniProt Q5E9B1). The data set can be described thus: LDH coupled-enzyme kinetic assay. In kind it is biochemical.
The target of data set [3] is purified human recombinant LDHA (Homo sapiens, UniProt P00338). The data set can be described thus: LDH coupled-enzyme kinetic assay. In kind it is biochemical.
A further data set addresses human recombinant LDHB (Homo sapiens, UniProt P07195). The data set can be described thus: LDH coupled-enzyme kinetic assay. The class given is biochemical.
Data set [4] concerns LDH in extracts from Panc03.27 cells. Kind of data set: LDH enzyme kinetics in cell extracts. In kind it is biochemical, human. The conditions noted are these: Panc03.27 cell extract. The method in brief: (§2)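 Cells washed in ice-cold PBS, lysed in ice-cold LDH assay lysis buffer, protein measured by Coomassie. Extract mixed with Tris/NaCl/NADH buffer and Tris/NaCl/pyruvate (0–30 mM). Plate shaken 30 s, then A340 read five times at 30-s intervals; initial velocities from NADH oxidation. Enzyme-free and pyruvate-free controls run. Vmax, Vpeak, apparent Km and Ki from biphasic curve fits. Triplicate, three independent experiments; mean ± SE.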

In data set [5] the test system is LDH in extracts from Mia Paca-2 cells. The data set can be described thus: LDH enzyme kinetics in cell extracts. In kind it is biochemical, human. The note with it: Mia Paca-2 cell extract. In short, it runs like this: as §2
In data set [6] the test system is LDH in extracts from QGP1 cells. Kind of data set: LDH enzyme kinetics in cell extracts. The class given is biochemical, human. The note with it: QGP1 cell extract. In short, it runs like this:
as §2

The test system of data set [7] is LDH in extracts from MDA-MB-231 cells. Kind of data set: LDH enzyme kinetics in cell extracts. In kind it is biochemical, human. The conditions noted are these: MDA-MB-231 cell extract. In short, it runs like this: as §2
Data set [8] has as its system LDH in extracts from HPNE cells. Kind of data set: LDH enzyme kinetics in cell extracts. The class given is biochemical, human. The note with it: HPNE cell extract. In short, it runs like this: as §2
[9] abbreviates: 0.5 μM AZD3965 pretreatment 4 h, 5 mM glucose, vs DMSO control.
Where [10] appears, read: LDH bovine heart, pyruvate 0–30 mM.
Setting [11] is: read-out: Ki (apparent, substrate inhibition).
The mark [12] stands for this setting: 2 mM sodium pyruvate, medium with 5 mM glucose, DMSO control.

Read-outs that look alike come from different tables or passages of the source.

What is called Km is the substrate concentration at which the rate is half of its maximum.

human recombinant LDHB, sequence (P07195 whole entry): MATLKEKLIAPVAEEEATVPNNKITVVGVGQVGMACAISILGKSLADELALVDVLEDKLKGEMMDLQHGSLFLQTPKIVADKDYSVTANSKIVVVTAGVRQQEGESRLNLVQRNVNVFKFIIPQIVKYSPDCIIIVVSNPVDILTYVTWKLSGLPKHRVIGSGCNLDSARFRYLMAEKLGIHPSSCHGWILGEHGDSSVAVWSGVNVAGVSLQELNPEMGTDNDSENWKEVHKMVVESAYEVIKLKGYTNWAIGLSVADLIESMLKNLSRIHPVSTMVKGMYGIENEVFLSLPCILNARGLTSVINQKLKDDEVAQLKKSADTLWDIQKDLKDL
bovine heart LDH, sequence (Q5E9B1 2-334): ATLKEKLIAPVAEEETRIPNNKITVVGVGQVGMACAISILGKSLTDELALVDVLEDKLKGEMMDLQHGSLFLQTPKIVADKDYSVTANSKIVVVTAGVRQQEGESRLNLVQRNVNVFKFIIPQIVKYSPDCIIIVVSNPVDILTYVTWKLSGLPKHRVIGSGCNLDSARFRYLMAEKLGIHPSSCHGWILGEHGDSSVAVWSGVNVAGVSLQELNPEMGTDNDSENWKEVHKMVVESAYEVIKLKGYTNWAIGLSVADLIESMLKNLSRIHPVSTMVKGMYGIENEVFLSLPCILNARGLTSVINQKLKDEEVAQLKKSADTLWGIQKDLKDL

On to `Cc1[nH]nc(C(F)(F)F)c1Cc1sc2c(c1C(=O)N1C[C@](C)(O)CO1)c(=O)n(C)c(=O)n2C(C)C` [AZD3965, reference compound], for which the “Effect on 2 mM pyruvate-induced inhibition of glucose-stimulated ECAR” value in the data set with Panc03.27 cells (setting [9]) is given as “blocked”; with Mia Paca-2 cells (setting [9]), “blocked”; in the data set with QGP1 cells (setting [9]), “blocked”; in the data set on MDA-MB-231 cells (setting [9]), “no significant effects”; in the data set with HPNE cells (setting [9]), “blocked”.
As to `CC(=O)[13C](=O)O` [[1-^13C]pyruvate], the Blood pyruvate concentration is given as around 8 mM in data set [1] and at least 2 mM in data set [2].
`CC(=O)C(=O)O` [pyruvate]: the Ki on bovine heart LDH is 1.75 ± 0.11 mM; in data set [3], 5.33 ± 0.49 mM; on human recombinant LDHB it was 2.88 ± 0.4 mM; in [4] (setting [11]), 2.33 ± 0.21 mM; in data set [5] (setting [11]) it was 4.26 ± 0.32 mM; in data set [6] (setting [11]), 3.42 ± 0.25 mM. Besides, the values for the Ki in data set [7] (setting [11]) and in [8] (setting [11]) were 3.39 ± 0.5 mM and 2.67 ± 0.2 mM, respectively. In addition, the “Vmaz (maximal initial velocity from activation curve fit)” value at bovine heart LDH (setting [10]) is listed as 3.23 ± 0.10 ΔAbs/s∗10^−3/μg protein; in [3] (rLDHA, pyruvate 0–30 mM) it was 1.00 ± 0.04 ΔAbs/s∗10^−3/μg protein; on human recombinant LDHB (rLDHB, pyruvate 0–30 mM), 1.00 ± 0.05 ΔAbs/s∗10^−3/μg protein; in data set [4], 2.00 ± 0.07 ΔAbs/s∗10^−3/μg protein; in [5] it was 0.88 ± 0.03 ΔAbs/s∗10^−3/μg protein; in data set [6] it was 1.85 ± 0.05 ΔAbs/s∗10^−3/μg protein. Besides, the “Vmaz (maximal initial velocity from activation curve fit)” value in [7] is recorded as 2.98 ± 0.17 ΔAbs/s∗10^−3/μg protein; in data set [8] it was 2.71 ± 0.08 ΔAbs/s∗10^−3/μg protein. Further, the “Vpeak (peak initial velocity of the biphasic curve fit)” value is reported as 2.08 ΔAbs/s∗10^−3/μg protein on bovine heart LDH (setting [10]); 0.75 ΔAbs/s∗10^−3/μg protein in data set [3] (rLDHA, pyruvate 0–30 mM); 0.75 ΔAbs/s∗10^−3/μg protein at human recombinant LDHB (rLDHB, pyruvate 0–30 mM); 1.56 ΔAbs/s∗10^−3/μg protein in data set [4]; 0.66 ΔAbs/s∗10^−3/μg protein in data set [5]; 1.42 ΔAbs/s∗10^−3/μg protein in [6]. Besides, the “Vpeak (peak initial velocity of the biphasic curve fit)” value in data set [7] is on record as 2.20 ΔAbs/s∗10^−3/μg protein; in [8], 1.98 ΔAbs/s∗10^−3/μg protein. Further, the Km was 50 µM in data set [4] (read-out: Km (apparent)); 110 ± 10 µM in data set [5] (read-out: Km (apparent)); 80 ± 10 µM in data set [6] (read-out: Km (apparent)); 100 ± 20 µM in data set [7] (read-out: Km (apparent)); 90 ± 10 µM in data set [8] (read-out: Km (apparent)). In addition, the “Decrease of glucose-stimulated ECAR” value with Panc03.27 cells (setting [12]) is given as above 30%; in the data set on Mia Paca-2 cells (setting [12]), above 30%; in the data set with QGP1 cells (setting [12]), above 30%; with MDA-MB-231 cells (setting [12]), above 30%; with HPNE cells (setting [12]) it was “less than 10%”.

The record behind these values is PMC8233206 (The Journal of Biological Chemistry, 2021).
